MIC data for 9 compounds are collected here from ChEMBL document CHEMBL1140345, “Conformational constraint in oxazolidinone antibacterials. Synthesis and structure-activity studies of (azabicyclo[3.1.0]hexylphenyl)oxazolidinones” (2005).

Molecules are shown by their SMILES. In brackets after ≈: the same amount, converted by molar mass.

Experiment [1] relates to Escherichia coli. As to the kind of experiment: Minimum inhibitory concentration against Escherichia coli UC6674. In kind it is functional. The essentials:
(§1)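 Broth microdilution MIC following the NCCLS M7-A4 approved standard for dilution susceptibility testing of aerobically growing bacteria. The method is taken as accurate to within one dilution.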

In experiment [2] the test system is Haemophilus influenzae. As to the kind of experiment: Minimum inhibitory concentration against ampicillin-reisitant Haemophilus influenzae UC30063. The format is functional. In short, it runs like this:
as §1

The test system of experiment [3] is Enterococcus faecalis. As to the kind of experiment: Minimum inhibitory concentration against Enterococcus faecalis UC9217; Range is 1-2 ug/mL. The format is functional. The essentials: as §1
In experiment [4] the test system is Staphylococcus aureus. As to the kind of experiment: Minimum inhibitory concentration against methicillin, ciprofloxacin, rifampin, imipenem-resistant Staphylococcus aureus UC12673; Range is 1-2 ug/mL. The format is functional. The essentials: (§2)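 MIC determined by standard broth microdilution following the NCCLS M7-A4 approved standard for dilution susceptibility testing of aerobically growing bacteria.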

Experiment [5] concerns Staphylococcus aureus. As to the kind of experiment: Minimum inhibitory concentration against methicillin-susceptible Staphylococcus aureus UC9213; Range is 2-4 ug/mL. In kind it is functional. In short, it runs like this:
as §2

Experiment [6] concerns Staphylococcus epidermidis. The experiment can be described thus: Minimum inhibitory concentration against methicillin-resistant Staphylococcus epidermidis UC12084.
Experiment [7] has as its system Streptococcus pneumoniae. As to the kind of experiment: Minimum inhibitory concentration against penicillin-susceptible Streptococcus pneumoniae UC9912. In kind it is functional. The note with it: Streptococcus pneumoniae; read-out: MIC. The essentials:
as §1

Experiment [8] deals with Staphylococcus aureus. The experiment can be described thus: Minimum inhibitory concentration against methicillin, ciprofloxacin, rifampin, imipenem-resistant Staphylococcus aureus UC12673; Range is 2-4 ug/mL. In kind it is functional. The essentials: as §2
The subject of experiment [9] is Enterococcus faecalis. As to the kind of experiment: Minimum inhibitory concentration against Enterococcus faecalis UC9217. In kind it is functional. The essentials: as §1
In experiment [10] the test system is Streptococcus pneumoniae. The experiment can be described thus: Minimum inhibitory concentration against penicillin-susceptible Streptococcus pneumoniae UC9912; Range is 0.5-1 ug/mL. In kind it is functional. The essentials: as §1
Experiment [11] deals with Staphylococcus aureus. The experiment can be described thus: Minimum inhibitory concentration against methicillin, ciprofloxacin, rifampin, imipenem-resistant Staphylococcus aureus UC12673. In kind it is functional. The essentials: as §2
The subject of experiment [12] is Staphylococcus aureus. The experiment can be described thus: Minimum inhibitory concentration against methicillin-susceptible Staphylococcus aureus UC9213. In kind it is functional. In short, it runs like this:
as §2

The subject of experiment [13] is Haemophilus influenzae. As to the kind of experiment: Minimum inhibitory concentration against ampicillin-reisitant Haemophilus influenzae UC30063; Range is from 4-8 ug/mL. In kind it is functional. In short, it runs like this: as §1
Experiment [14] deals with Staphylococcus epidermidis. As to the kind of experiment: Minimum inhibitory concentration against methicillin-resistant Staphylococcus epidermidis UC12084; Range is from 0.5-1 ug/mL.
In experiment [15] the test system is Streptococcus pneumoniae. The experiment can be described thus: Minimum inhibitory concentration against penicillin-susceptible Streptococcus pneumoniae UC9912; Range is 1-2 ug/mL. In kind it is functional. The essentials:
as §1

Experiment [16] has as its system Staphylococcus epidermidis. The experiment can be described thus: Minimum inhibitory concentration against methicillin-resistant Staphylococcus epidermidis UC12084; Range is 1-2 ug/mL.
The subject of experiment [17] is Staphylococcus epidermidis. The experiment can be described thus: Minimum inhibitory concentration against methicillin-resistant Staphylococcus epidermidis UC12084; Range is from 1-2 ug/mL.
The subject of experiment [18] is Enterococcus faecalis. The experiment can be described thus: Minimum inhibitory concentration against Enterococcus faecalis UC9217; Range is from 2-4 ug/mL. The format is functional. The essentials: as §1
For experiment [19], the system named is Haemophilus influenzae. The experiment can be described thus: Minimum inhibitory concentration against ampicillin-reisitant Haemophilus influenzae UC30063; Range is from 8-16 ug/mL. The format is functional. The essentials:
as §1

Experiment [20] deals with Streptococcus pneumoniae. As to the kind of experiment: Minimum inhibitory concentration against penicillin-susceptible Streptococcus pneumoniae UC9912; Range is from 0.5-1 ug/mL. The format is functional. In short, it runs like this: as §1
Experiment [21] deals with Haemophilus influenzae. The experiment can be described thus: Minimum inhibitory concentration against ampicillin-reisitant Haemophilus influenzae UC30063; Range is 8-16 ug/mL. In kind it is functional. In short, it runs like this: as §2
Experiment [22] relates to Staphylococcus epidermidis. The experiment can be described thus: Minimum inhibitory concentration against methicillin-resistant Staphylococcus epidermidis UC12084; Range is 0.5-1 ug/mL.
Experiment [23] concerns Escherichia coli. The experiment can be described thus: Minimum inhibitory concentration against Escherichia coli UC6674; Range is 16-32 ug/mL. The format is functional. The essentials:
as §1

The test system of experiment [24] is Staphylococcus epidermidis. The experiment can be described thus: Minimum inhibitory concentration against methicillin-resistant Staphylococcus epidermidis UC12084; Range is 0.5-1 ug/mL. This is another data set of the same source.
For experiment [25], the system named is Moraxella catarrhalis. The experiment can be described thus: Minimum inhibitory concentration Moraxella catarrhalis. In kind it is functional. The essentials: as §1
Where [26] appears, read: Haemophilus influenzae, read-out: MIC.

As for `CC(=O)NC[C@H]1CN(c2cc(F)c(N3C[C@@H]4[C@@H](O)[C@@H]4C3)c(F)c2)C(=O)O1`, the MIC in experiment [1] is above 64 µg/mL; in experiment [2] (setting [26]), 16 µg/mL (≈ 43.6 µM); in experiment [3], 2 µg/mL (≈ 5.44 µM); in experiment [4], 2 µg/mL (≈ 5.44 µM); in experiment [5], 4 µg/mL (≈ 10.9 µM); in experiment [6], 1 µg/mL (≈ 2.72 µM). Further, in [7], the MIC came to 1 µg/mL (≈ 2.72 µM).

Take `CC(=O)NC[C@H]1CN(c2cc(F)c(N3C[C@@H]4[C@H](C3)[C@H]4NC=O)c(F)c2)C(=O)O1`: the MIC was above 64 µg/mL in [1]; 32 µg/mL (≈ 81.1 µM) in experiment [2] (setting [26]); 4 µg/mL (≈ 10.1 µM) in experiment [5]; 4 µg/mL (≈ 10.1 µM) in [8]; 2 µg/mL (≈ 5.07 µM) in experiment [9]; 1 µg/mL (≈ 2.54 µM) in [6]. The compound also came in with an MIC in experiment [10] of 1 µg/mL (≈ 2.54 µM).

In the case of `CC(=O)NC[C@H]1CN(c2cc(F)c(N3C[C@@H]4[C@H](C3)[C@H]4C(=O)O)c(F)c2)C(=O)O1`, the MIC is above 64 µg/mL in [1]; 1 µg/mL (≈ 2.53 µM) in experiment [11]; 2 µg/mL (≈ 5.06 µM) in [12]; 1 µg/mL (≈ 2.53 µM) in experiment [9]; 8 µg/mL (≈ 20.2 µM) in experiment [13]; 1 µg/mL (≈ 2.53 µM) in experiment [7]. Moreover, in experiment [14], the MIC was 1 µg/mL (≈ 2.53 µM).

For `CCC(=O)NC[C@H]1CN(c2cc(F)c(N3C[C@@H]4[C@H](C3)[C@H]4C(=O)O)c(F)c2)C(=O)O1`, the MIC in experiment [2] (setting [26]) amounted to 8 µg/mL (≈ 19.5 µM); in experiment [11], 1 µg/mL (≈ 2.44 µM); in [12], 2 µg/mL (≈ 4.89 µM); in experiment [9], 1 µg/mL (≈ 2.44 µM); in experiment [15], 2 µg/mL (≈ 4.89 µM); in experiment [16], 2 µg/mL (≈ 4.89 µM).

On to `CC(=O)NC[C@H]1CN(c2cc(F)c(N3C[C@@H]4[C@H](C3)[C@H]4NC(C)=O)c(F)c2)C(=O)O1`, for which the MIC is above 64 µg/mL in experiment [1]; 64 µg/mL (≈ 157 µM) in [2] (setting [26]); 2 µg/mL (≈ 4.9 µM) in [17]; 4 µg/mL (≈ 9.79 µM) in [11]; 4 µg/mL (≈ 9.79 µM) in experiment [12]; 1 µg/mL (≈ 2.45 µM) in [7]. The MIC in experiment [18] came to 4 µg/mL (≈ 9.79 µM).

For `CCC(=O)NC[C@H]1CN(c2cc(F)c(N3C[C@@H]4[C@@H](N)[C@@H]4C3)c(F)c2)C(=O)O1`, the MIC in experiment [17] stood at 2 µg/mL (≈ 5.26 µM); in [19], 16 µg/mL (≈ 42.1 µM); in experiment [20] it was 1 µg/mL (≈ 2.63 µM); in experiment [11] it was 4 µg/mL (≈ 10.5 µM); in experiment [12], 4 µg/mL (≈ 10.5 µM); in experiment [18] it was 4 µg/mL (≈ 10.5 µM).

On to `CC(=O)NC[C@H]1CN(c2ccc(N3C[C@@H]4[C@@H](N)[C@@H]4C3)c(F)c2)C(=O)O1`, for which the MIC in [1] amounted to 32 µg/mL (≈ 91.9 µM); in [21] it was 16 µg/mL (≈ 45.9 µM); in experiment [5], 4 µg/mL (≈ 11.5 µM); in experiment [22] it was 1 µg/mL (≈ 2.87 µM); in experiment [11], 4 µg/mL (≈ 11.5 µM); in experiment [9], 4 µg/mL (≈ 11.5 µM). For the same compound, in experiment [7], the MIC turned out to be 1 µg/mL (≈ 2.87 µM).

`CC(=O)NC[C@H]1CN(c2cc(F)c(N3C[C@@H]4[C@@H](N)[C@@H]4C3)c(F)c2)C(=O)O1` (stereo in doubt; 18b): the MIC in [2] came to 8 µg/mL (≈ 21.8 µM); in [3], 2 µg/mL (≈ 5.46 µM); in [5], 4 µg/mL (≈ 10.9 µM); in experiment [23], 32 µg/mL (≈ 87.3 µM); in experiment [8], 4 µg/mL (≈ 10.9 µM); in experiment [24], 1 µg/mL (≈ 2.73 µM). Besides, in [7], the MIC was determined as 0.5 µg/mL (≈ 1.36 µM).

With `CC(=O)NC[C@H]1CN(c2ccc(N3CCOCC3)c(F)c2)C(=O)O1` [LINEZOLID], the MIC in experiment [1] is above 64 µg/mL; in experiment [21] it was 16 µg/mL (≈ 47.4 µM); in [25], 4 µg/mL (≈ 11.9 µM); in [6] it was 1 µg/mL (≈ 2.96 µM).
